Screens as filed in PubChem BioAssay.
eIF4E-4G inh: inhibitors of eIF4E and eIF4G interaction in translation initiation; P63073+Q04637; TR-FRET eIF4E-eIF4GI(517-606) binding, 2 h; inhibition, % at 21.7 µM; actives 0.37% (n = 220,000); AID 782;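 active = inhibition above about 30%, limit read from the data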;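 note: 0% = full FRET control wells and 100% = background wells lacking eIF4GI fragment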
14-3-3 Bad inh: disrupts binding of bovine 14-3-3 zeta to phospho-Bad peptide; inhibition, % at 21.7 µM; actives 0.71% (n = 220,000); AID 781; P63103; TR-FRET 14-3-3zeta/Dy647-pBad peptide displacement, 1 h;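 active = inhibition above about 70%, limit read from the data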;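 note: 0% = full 14-3-3 plus peptide FRET controls and 100% = background without 14-3-3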
Target sequence (P63103 whole entry, looked up): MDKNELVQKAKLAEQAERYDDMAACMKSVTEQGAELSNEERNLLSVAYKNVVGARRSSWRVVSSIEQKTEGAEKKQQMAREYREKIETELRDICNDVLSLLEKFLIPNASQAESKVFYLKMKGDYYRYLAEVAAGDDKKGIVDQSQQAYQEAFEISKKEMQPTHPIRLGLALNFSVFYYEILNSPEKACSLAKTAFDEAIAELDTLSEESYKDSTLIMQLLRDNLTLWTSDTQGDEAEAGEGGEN
PERK inhibitor: inhibitors of human PERK kinase; Q9NZJ5; CHO PERK-DD fusion, SEAP luminescence translation reporter; inhibition, % at 5.6 µM; actives 0.17% (n = 220,000);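 active = inhibition above the mean inhibition of all tested compounds plus 3 SD, set separately per screening campaign, cut at about 2.9% in these data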;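 note: PERK kinase domain activated by AP20187 dimerizer at 100 nM; 0% = DMSO with dimerizer and 100% = rapamycin at 8.4 µM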
Hck-Nef inh: human Hck-Nef kinase inhibition; P08631; Recombinant Hck-YEEI plus Nef, Z-Lyte FRET kinase assay; inhibition, % at 20 µM; actives 0.68% (n = 220,000); AID 463187;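 active = Hck-Nef kinase inhibition above about 50%, limit read from the data; inactive = inhibition below that limit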;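 note: 0% = DMSO with Hck plus Nef and 100% = Hck alone without Nef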
p97 inhibitor: human p97 ATPase inhibition. inhibition, % at 8 µM. recombinant p97 ATPase, Kinase-Glo ATP luminescence, 3 h. AID 1481. actives 0.42% (n = 220,000); in the data active = inhibition above about 15%;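 note: 0% = DMSO vehicle and 100% = wells lacking enzyme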
Biofilm kill mix: mixture kills Candida albicans biofilm cells | inhibition, % at 7.6 µM | AID 1242 | actives 0.02% (n = 120,000) | C. albicans biofilm persisters + clotrimazole, fluorescence viability; primary screen in compound mixtures of four per well;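 note: compounds exposed to preformed 24 h biofilms for 48 h; 0% = untreated biofilm control and 100% = clotrimazole plus chlorhexidine kill blank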
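Test system: C. albicans biofilms. Buffer or medium: RPMI/MOPS medium, pH 7.0. Timing: 48 h compound exposure at 37 °C. Technique: Alamar Blue fluorescence. Evaluation: percent inhibition of biofilm viability.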
The depositor's hits bear a star; . = not tested or not shown; ! = a repeat was not active; [ ] = another dose, or the depositor's remark. Rows were chosen to be rich in hits. Some 2.2% of all compounds tested hit in one or more screens of this group.

SMILES	eIF4E-4G inh	14-3-3 Bad inh	PERK inhibitor	Hck-Nef inh	p97 inhibitor	Biofilm kill mix
Cc1ccc(OCC(=O)NNC(=O)c2cccnc2)cc1	-2	-7	1	1	4	.
CCc1nnc(NC(=O)CSc2nnc(-c3cc4ccccc4cc3O)n2CCOC)s1	5	-16	0	4	17*	.
CCN1CCN(C(=O)c2ccc3c(c2)S(=O)(=O)c2ccccc2C3=O)CC1	5	31	1	-7	6	11
N/C(=N\OC(=O)Oc1ccccc1)c1cccc([N+](=O)[O-])c1	1	-8	0	2	-2	9
O=C(O)C1CCCCC1C(=O)Nc1nc(-c2ccc(Cl)s2)cs1 (stereo not drawn)	12	14	1	70*	4	8
O=C(O)c1ccccc1-n1ncc2c1/C(=C/c1ccc(Cl)cc1)CC2	16	79*	1	13	-1	12
CNC(=O)c1c(NC(=O)c2ccc(S(=O)(=O)N3CCCc4ccccc43)cc2)sc2c1CCN(C)C2	3	25	-1	31	10	22
CC1=NN(c2ccc(Cl)cc2)C(=O)C1	-1	-6	1	23	14	9
COc1cc(OC)cc(C(=O)N2CCN(C3CCN(Cc4ccccc4)CC3)CC2)c1	7	73*	-1	3	3	.
O=C(NC1CC1)C1CCN(C2CCN(C(=O)/C=C/c3ccc(F)cc3)CC2)CC1	0	-8	-1	7	1	4
CC1=NN(c2nc(-c3ccc(C)cc3)cs2)C(=O)C1N=Nc1cccc(O)c1 (stereo not drawn)	3	-23	0	39	12	8
C/C(=N\NC1=N[C@H]2CS(=O)(=O)C[C@H]2S1)c1ccccc1	-8	3	3.3*	4	-4	23
CC(=O)Nc1cccc(NC(=O)Nc2ccc(C(C)=O)cc2)c1	4	7	0	4	-7	.
O=C(CN1CCN(c2ccc(O)cc2)CC1)Nc1cc(S(=O)(=O)N2CCCC2)ccc1Cl	1	-7	-1	28	4	12
CC(C)C(=O)NC(=S)Nc1c(Cl)ccc2nsnc12	0	-7	0	21	7	12
Cc1ccccc1-n1c(C)cc(/C=C2/C(=N)N3C(c4ccccc4)=CSC3=NC2=O)c1C	2	-24	0	0	-2	21
Cc1c(Cl)cccc1NC(=O)CCC(=O)NNC(=O)c1ccccc1Cl	65*	1	-1	2	3	.
CC1(C)c2ccccc2-n2c1cc1oc(=O)cc(O)c1c2=O	11	0	0	13	8	17
Cc1ccc2oc(Nc3nc(-c4ccccc4)cc(=O)[nH]3)nc2c1	23	88*	0	37	-2	19
CCOC(=O)c1c(NC(=O)COC(=O)Cn2c(C)nc3ccccc32)sc2c1CCCC2	11	88*	1	2	-7	17
Cn1c(=S)ccc2ccccc21	0	2	-1	7	-4	13
CCc1nc(SCC(=O)NCCc2ccccc2)c2c(=O)n(C)c(=O)n(C)c2n1	-13	2	-1	4	-7	1
O=C(O)c1cc2cc(Cl)cc(Cl)c2oc1=O	7	83*	1	-1	6	.
CC(=O)OCc1c(C(F)(F)F)nn(C)c1SCc1ccc(Cl)cc1	0	141*[fluorescence artefact?]	1	8	0	.
O=C(O)c1cc(-c2ccc(O)cc2)on1	-1	79*	0	13	5	7
SMILES	eIF4E-4G inh	14-3-3 Bad inh	PERK inhibitor	Hck-Nef inh	p97 inhibitor	Biofilm kill mix
CC(OC(=O)CC(NC(=O)c1ccccc1Cl)c1ccccc1)C(=O)Nc1cccc(Cl)c1Cl (stereo not drawn)	-5	17	-2	1	-4	6
CC(=O)C1C(c2ccc(C)cc2)c2c(noc2C)CC1(C)O (stereo not drawn)	1	-4	1	28	1	-3
Cc1ccc(NC(=O)CN2C(=O)/C(=C3\SC(=S)N(C4CCS(=O)(=O)C4)C3=O)c3ccccc32)cc1 (stereo not drawn)	1	93*[fluorescence artefact?]	0	97*	-1	14
Cc1ccc(C)n1-c1ccc(-c2ccnc(N)n2)cc1	-5	-10	-1	28	2	11
Cc1cccc(NC(=O)CSc2nncn2-c2ccccn2)c1	-1	-18	2	24	3	13
Cc1ccc(C(=O)COC(=O)c2ccc3c(c2)C(=O)N(c2cccc4ncccc24)C3=O)cc1	21	88*	1	3	-1	13
C=CCN1C(=O)/C(=C2/Sc3ccccc3N2CCCS(=O)(=O)O)SC1=S	6	72*	1	6	14	.
NC(=O)CSc1nnc(CNc2ccc(F)cc2)n1CC1CCCO1 (stereo not drawn)	3	-8	3.0*	1	7	.
COc1cc(OC)c(-c2c3cc(O)c(=O)cc-3oc3cc(O)c(O)cc23)cc1OC	4	-3	0	2	4	7
Clc1ccccc1-c1ccc(CN2CCN(c3ccccc3)CC2)o1	-9	73*	0	1	-10	.
CC(=O)Nc1c(S(=O)(=O)c2ccccc2)c2nc3ccccc3nc2n1Cc1ccccc1	8	15	0	6	-5	.
N/C(CSc1ccc(Cl)cc1)=N\NC(=O)c1ccncc1	-4	5	0	-5	0	-13
CCOC(=O)c1c(NC(=O)c2cc(-c3ccc(O)cc3)on2)sc(C(C)=O)c1C	31*	65	0	34	6	1
COc1ccc2c(-c3ccccc3)cc(N3CCOCC3)nc2c1	18	86*[fluorescence artefact?]	0	0	1	.
COc1ccc(-c2c(C)nn(Cc3ccccc3)c2N)cc1	1	86*	1	1	4	.
CCSc1cc(C)nc2c(-c3ccc(Cl)cc3)c(C)nn12	0	-2	-1	-1	-2	.
O=C(c1ccc(-n2cccc2)cc1)N1CCN(Cc2ccccc2)CC1	2	91*	1	0	-2	.
CN1CCN(CCOc2ccc(Cl)c(Cl)c2)CC1	0	16	1	-3	5	12
CC(C)CC(=O)Nc1ccc2ccccc2c1	-4	-10	3.2*!	8	5	25
COCCCn1c(=N)c(C(=O)NCC2CCCO2)cc2c(=O)n3cccc(C)c3nc21 (stereo not drawn)	-2	4	-1	196*	5	12
O=C1c2ccccc2C(=O)N1CCc1csc(NNc2nc(CCN3C(=O)c4ccccc4C3=O)cs2)n1	6	-25	1	69*	4	14
CCOC(=O)C1=C(C)NC(C)=C(C(=O)OC)C1c1cccc([N+](=O)[O-])c1 (stereo not drawn)	3	-2	-1	-3	2	13
